Assay results of several laboratories.
Lines come from different studies, so protocols differ.
SLCO1B1: Solute carrier organic anion transporter family member 1B1 (SLCO1B1, Homo sapiens, UniProt Q9Y6L6)
CYP3A4: Cytochrome P450 3A4 (CYP3A4, Homo sapiens, UniProt P08684)
CYP1A2: Cytochrome P450 1A2 (CYP1A2, Homo sapiens, UniProt P05177)

| SMILES | target | assay | system | conditions | measurement | value |
| --- | --- | --- | --- | --- | --- | --- |
| CN(CCC(=O)O)C(=O)c1ccc2c(c1)CC[C@@H]1[C@@H]2CC[C@]2(C)C(c3cncc(F)c3)=CC[C@@H]12 | SLCO1B1 | transporter uptake, inhibitor | – | – | IC50 | 3.1 µM |
| CN(C(=O)n1cnc(-c2ccc[n+]([O-])c2)c1)C1CCCCC1 | SLCO1B1 | transporter uptake, inhibitor | HEK293 | 10 µg/mL | inhibition | ~20% |
| COC(=O)C1CCN(C(=O)c2cccc(NCc3cnc4nc(N)nc(N)c4n3)c2)CC1 | CYP3A4 | enzyme activity, inhibitor, luciferase | – | 10 µM | inhibition | -19.5% |
| C[C@H]1C[C@H]2[C@@H]3CCC4=CC(=O)C=C[C@]4(C)[C@@]3(Cl)[C@@H](O)C[C@]2(C)[C@@]1(O)C(=O)CO | SLCO1B1 | transporter uptake, inhibitor | – | – | IC50 | 6.7 µM |
| NC(=O)C1CCN(C(=O)c2ccc(NCc3cnc4nc(N)nc(N)c4n3)cc2)CC1 | CYP3A4 | enzyme activity, inhibitor, luciferase | – | 10 µM | inhibition | -4.54% |
| Nc1ccc(S(=O)(=O)Nc2ccnn2-c2ccccc2)cc1 | CYP1A2 | enzyme activity, inhibitor | human, liver microsomes | 10 µM | inhibition | -9% |
| CCCOC(=O)C1CCN(C(=O)c2ccc(N(C)Cc3cnc4nc(N)nc(N)c4n3)cc2)CC1 | CYP3A4 | enzyme activity, inhibitor, luciferase | – | 10 µM | inhibition | -10.1% |
| CC(C)(C)OC(=O)NCCCCCC(=O)NCc1cccnc1 | CYP3A4 | thermal stability | – | – | ΔTm | -0.2 °C |
| O=C(Nc1c2c(cc3c1CCC3)CCC2)NS(=O)(=O)/C=C/c1nccs1 | CYP1A2 | enzyme activity, inhibitor | human, liver microsomes | 2 µM, pH 7.4 | inhibition | 14.6% |
| C=CC(=O)Nc1cc(Nc2nccc(Nc3cc(Cl)c(F)cc3C(C)(C)O)n2)c(OC)cc1N1CC[C@@H](N(C)C)C1 | CYP3A4 | enzyme activity, inhibitor | human, liver microsomes | – | IC50 | 18.2 µM |
| CC(C)(C)OC(=O)N[C@H](CSCCC(=O)NCc1cccnc1)Cc1ccccc1 | CYP3A4 | thermal stability | – | – | ΔTm | -1 °C |
